In experiment [1] the target is Adenosine receptor A2b (Homo sapiens) (UniProt P29275). The experiment can be described thus: Activity at human adenosine A2B receptor in CHO cells assessed as stimulation of cAMP production relative to NECA at 10 uM.
The target of experiment [2] is T1, Adenosine receptor A3 (Homo sapiens, UniProt P0DMS8).
T1 sequence (P0DMS8 whole entry): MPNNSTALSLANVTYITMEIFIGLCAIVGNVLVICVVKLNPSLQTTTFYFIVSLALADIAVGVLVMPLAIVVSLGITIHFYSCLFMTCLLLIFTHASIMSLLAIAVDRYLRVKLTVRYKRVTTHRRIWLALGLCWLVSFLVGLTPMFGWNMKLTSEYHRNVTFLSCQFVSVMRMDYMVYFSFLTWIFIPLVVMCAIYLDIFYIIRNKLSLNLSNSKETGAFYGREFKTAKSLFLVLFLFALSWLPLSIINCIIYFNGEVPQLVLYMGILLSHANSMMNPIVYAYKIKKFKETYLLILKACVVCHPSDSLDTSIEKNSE
Put plainly: Displacement of [125I]AB-MECA from human Adenosine A3 receptor expressed in CHO cells. It counts as cell-based.

The target in experiment [3] is T2, Adenosine receptor A3 (Rattus norvegicus, UniProt P28647).
T2 sequence (P28647 whole entry): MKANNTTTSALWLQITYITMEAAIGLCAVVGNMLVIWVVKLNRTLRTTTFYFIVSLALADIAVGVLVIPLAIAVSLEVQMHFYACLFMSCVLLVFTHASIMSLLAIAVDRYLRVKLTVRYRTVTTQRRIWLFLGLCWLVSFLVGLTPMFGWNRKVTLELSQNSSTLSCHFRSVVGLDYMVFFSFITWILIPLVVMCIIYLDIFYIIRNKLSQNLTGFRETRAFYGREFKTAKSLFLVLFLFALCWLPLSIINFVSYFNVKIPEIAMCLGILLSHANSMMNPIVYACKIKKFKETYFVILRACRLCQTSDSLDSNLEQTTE
Put plainly: Displacement of [125I]AB-MECA from rat Adenosine A3 receptor expressed in CHO cells. Type of experiment: cell-based. The gist of the method:
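Membranes from CHO cells expressing rat A3AR, prepared in 50 mM Tris-HCl pH 7.4 with 10 mM MgCl2, 1 mM EDTA and 3 units/mL adenosine deaminase. Incubated with [125I]AB-MECA (0.5 nM final) and increasing compound concentrations for 60 min at 25 °C. Nonspecific binding defined with 10 µM NECA. GF/B filtration, gamma counting, Ki derived.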

For another experiment, the target named is T3, Adenosine receptor A1 (Homo sapiens, UniProt P30542).
T3 sequence (P30542 whole entry): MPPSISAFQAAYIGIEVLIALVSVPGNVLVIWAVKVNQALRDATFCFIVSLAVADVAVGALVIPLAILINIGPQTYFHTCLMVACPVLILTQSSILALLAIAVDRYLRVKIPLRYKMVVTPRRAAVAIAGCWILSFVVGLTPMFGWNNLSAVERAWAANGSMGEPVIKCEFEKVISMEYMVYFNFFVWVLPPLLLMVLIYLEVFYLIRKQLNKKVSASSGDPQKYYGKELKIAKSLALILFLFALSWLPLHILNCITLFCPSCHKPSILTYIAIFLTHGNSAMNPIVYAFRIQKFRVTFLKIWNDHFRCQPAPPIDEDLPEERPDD
The experiment can be described thus: Displacement of [3H]CCPA from human Adenosine A1 receptor expressed in CHO cells. It counts as cell-based.

Experiment [4] addresses T4, Adenosine receptor A2a (Homo sapiens, UniProt P29274). The experiment can be described thus: Inhibition of [3H]CGS21680 binding to human Adenosine A2A receptor expressed in CHO cells at 10 uM. It counts as cell-based. The method in brief: (§1)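 Membranes from CHO cells stably transfected with human A1AR (radioligand [3H]CCPA) or human A2AAR (radioligand [3H]CGS21680), in Tris-HCl pH 7.4/MgCl2/EDTA buffer with adenosine deaminase. Compound tested at a fixed 10 µM. Result expressed as percent displacement of radioligand, n = 3 unless otherwise noted.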

For experiment [5], the target named is T5, Adenosine receptor A1 (Homo sapiens) (UniProt P30542).
T5 sequence (whole entry): T3 sequence (P30542 whole entry)
Put plainly: Inhibition of [3H]CCPA binding to human Adenosine A1 receptor expressed in CHO cells at 10 uM. Type of experiment: cell-based. The gist of the method: as §1

Experiment [6] has as its target T4, Adenosine receptor A2a. Put plainly: Displacement of [3H]CGS-21680 from human Adenosine A2A receptor expressed in CHO cells. It counts as cell-based.
For experiment [7], the target named is Adenosine receptors; A1 & A3 (Homo sapiens) (UniProt P30542+P0DMS8). Put plainly: Selectivity for human adenosine A3 over human adenosine A1 receptor. Type of experiment: protein assay.

This note sets out measurements from ChEMBL document CHEMBL1137298, “2-triazole-substituted adenosines: a new class of selective A3 adenosine receptor agonists, partial agonists, and antagonists” (J Med Chem, 2006).

Activity calls are given as the source filed them. No cut-off for these calls is given here.

T4 sequence (P29274 whole entry): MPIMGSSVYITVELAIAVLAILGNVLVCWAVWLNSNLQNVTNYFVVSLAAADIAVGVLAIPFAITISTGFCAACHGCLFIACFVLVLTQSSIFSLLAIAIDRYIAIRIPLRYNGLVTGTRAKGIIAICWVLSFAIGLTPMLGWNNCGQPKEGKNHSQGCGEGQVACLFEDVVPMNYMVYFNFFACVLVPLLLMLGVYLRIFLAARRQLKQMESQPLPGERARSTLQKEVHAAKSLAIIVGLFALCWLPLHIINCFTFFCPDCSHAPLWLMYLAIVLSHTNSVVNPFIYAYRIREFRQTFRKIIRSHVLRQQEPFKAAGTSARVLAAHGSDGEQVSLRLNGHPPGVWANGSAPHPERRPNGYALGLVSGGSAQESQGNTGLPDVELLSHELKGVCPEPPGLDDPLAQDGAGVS

Turning to `CNc1nc(-n2cc(-c3ccccn3)nn2)nc2c1ncn2[C@@H]1O[C@H](CO)[C@@H](O)[C@H]1O`, the result in experiment [1] was inactive. Further, the values for the Ki on Adenosine receptor A3 [2], on Adenosine receptor A3 [3] and at Adenosine receptor A1 were 10.3 nM, greater than 10000 nM and 1970 nM, respectively. The inhibition at Adenosine receptor A2a [4] came to 40%.
Turning to `CCCOc1ccc(-c2cn(-c3nc(NC)c4ncn([C@@H]5O[C@H](CO)[C@@H](O)[C@H]5O)c4n3)nn2)cc1`, the Activity in experiment [1] is less than 50%. For the same molecule, the Ki on Adenosine receptor A3 [2] is 25.2 nM; at Adenosine receptor A3 [3], greater than 10000 nM. Moreover, the inhibition in experiment [5] was 49%; on Adenosine receptor A2a [4], 14%.
As to `CNc1nc(-n2cc(-c3ccccc3)nn2)nc2c1ncn2[C@@H]1O[C@H](CO)[C@@H](O)[C@H]1O`, the outcome in experiment [1] was inactive. Besides, the Ki at Adenosine receptor A3 [2] was found to be 14.9 nM. The inhibition in experiment [5] stood at 36%; at Adenosine receptor A2a [4], 5%.
`CNc1nc(-n2cc(CCO)nn2)nc2c1ncn2[C@@H]1O[C@H](CO)[C@@H](O)[C@H]1O`: in experiment [1], the result was inactive. Moreover, the values for the Ki at Adenosine receptor A3 [2] and at Adenosine receptor A1 were 45 nM and 1270 nM, respectively. For the same molecule, at Adenosine receptor A2a [4], the inhibition was determined as 14%.
As for `COc1ccc(Cl)cc1CNc1nc(-n2cc(CC3CCCC3)nn2)nc2c1ncn2[C@@H]1O[C@H](CO)[C@@H](O)[C@H]1O`, the figures for the Ki at Adenosine receptor A3 [2], on Adenosine receptor A2a [6] and on Adenosine receptor A1 were 18 nM, 6000 nM and 830 nM, respectively.
On to `CNc1nc(-n2cc(CN(C)C)nn2)nc2c1ncn2[C@@H]1O[C@H](CO)[C@@H](O)[C@H]1O`, for which, in experiment [1], the outcome was inactive. Besides, the inhibitory constant (Ki) is 117 nM on Adenosine receptor A3 [2], greater than 10000 nM at Adenosine receptor A3 [3] and 3800 nM on Adenosine receptor A1. The molecule also came in with an inhibition at Adenosine receptor A2a [4] of 6%.
Turning to `CCCCc1cn(-c2nc(NC)c3ncn([C@@H]4O[C@H](CO)[C@@H](O)[C@H]4O)c3n2)nn1`, the outcome in experiment [1] was inactive. Further, at Adenosine receptor A3 [2], the affinity corresponds to a Ki of 11.7 nM. Further, in experiment [7], the Selectivity ratio is 72. Also, at Adenosine receptor A2a [4], the inhibition was 23%.
As to `CNc1nc(-c2cn(Cc3cccc(Cl)c3)nn2)nc2c1ncn2[C@@H]1O[C@H](CO)[C@@H](O)[C@H]1O`, the Activity in experiment [1] is less than 50%. Moreover, the Ki at Adenosine receptor A3 [2] is 81.1 nM; at Adenosine receptor A1 it was 956 nM. Also, the inhibition at Adenosine receptor A2a [4] is 39%.
Consider `CCNC(=O)[C@H]1O[C@@H](n2cnc3c(NC)nc(-n4ccnn4)nc32)[C@H](O)[C@@H]1O`, for which the result in experiment [1] was inactive. In addition, the Ki on Adenosine receptor A3 [2] came to 2.1 nM; on Adenosine receptor A1 it was 590 nM. This molecule came in with an inhibition on Adenosine receptor A2a [4] of 18%.
On to `CCc1cn(-c2nc(NC)c3ncn([C@@H]4O[C@H](CO)[C@@H](O)[C@H]4O)c3n2)nn1`, for which, in experiment [1], the Activity was less than 50%. For the same molecule, the Ki amounted to 13.8 nM at Adenosine receptor A3 [2] and 2920 nM at Adenosine receptor A1. The inhibition on Adenosine receptor A2a [4] amounted to 18%.
For `CNc1nc(-n2cc(Cc3ccccc3)nn2)nc2c1ncn2[C@@H]1O[C@H](CO)[C@@H](O)[C@H]1O`, the Activity in experiment [1] was less than 50%. Besides, the Ki was 9.5 nM at Adenosine receptor A3 [2], 1790 nM on Adenosine receptor A3 [3] and 589 nM on Adenosine receptor A1. The same molecule had an inhibition at Adenosine receptor A2a [4] of 20%.
In the case of `CNc1nc(-n2ccnn2)nc2c1ncn2[C@@H]1O[C@H](CO)[C@@H](O)[C@H]1O`, the Ki at Adenosine receptor A3 [2] turned out to be 10.4 nM; on Adenosine receptor A1, 1000 nM. On Adenosine receptor A2a [4], this molecule yielded an inhibition of 13%.
`CNc1nc(N=[N+]=[N-])nc2c1ncn2[C@@H]1O[C@H](CO)[C@@H](O)[C@H]1O`: the Activity in experiment [1] is less than 50%. The molecule further returned an inhibition at Adenosine receptor A2a [4] of 23%.
For `CCNC(=O)[C@H]1O[C@@H](n2cnc3c(NC)nc(-n4cc(-c5ccccn5)nn4)nc32)[C@H](O)[C@@H]1O`, the Activity in experiment [1] was less than 50%. Further, the figures for the Ki at Adenosine receptor A3 [2] and on Adenosine receptor A1 were 1.8 nM and 1640 nM, respectively. The Selectivity ratio in experiment [7] amounted to 910. For the same molecule, the inhibition at Adenosine receptor A2a [4] was 45%.
As to `CNc1nc(-n2cc(CC3CCCC3)nn2)nc2c1ncn2[C@@H]1O[C@H](CO)[C@@H](O)[C@H]1O`, in experiment [1], the Activity was less than 50%. Moreover, the figures for the Ki on Adenosine receptor A3 [2], at Adenosine receptor A3 [3] and at Adenosine receptor A1 were 1.3 nM, 312 nM and 335 nM, respectively. In addition, the Selectivity ratio in experiment [7] worked out at 260. The molecule also registered an inhibition on Adenosine receptor A2a [4] of 39%.
As to `CCCCc1cn(-c2nc(NC)c3ncn([C@@H]4O[C@H](C(=O)NCC)[C@@H](O)[C@H]4O)c3n2)nn1`, in experiment [1], the outcome was inactive. Moreover, the Ki at Adenosine receptor A3 [2] stood at 5.6 nM; on Adenosine receptor A1 it was 750 nM. In addition, the inhibition at Adenosine receptor A2a [4] worked out at 43%.
Take `CCNC(=O)[C@H]1O[C@@H](n2cnc3c(NC)nc(-n4cc(Cc5ccccc5)nn4)nc32)[C@H](O)[C@@H]1O`: the Activity in experiment [1] was found to be 50%. Also, the Ki stood at 2.8 nM on Adenosine receptor A3 [2] and 510 nM at Adenosine receptor A1. Moreover, the inhibition on Adenosine receptor A2a [4] is 33%.
With `CCNC(=O)[C@H]1O[C@@H](n2cnc3c(NC)nc(-n4cc(CC5CCCC5)nn4)nc32)[C@H](O)[C@@H]1O`, the Activity in experiment [1] is less than 50%. The Ki on Adenosine receptor A3 [2] was 11.5 nM; on Adenosine receptor A1, 1250 nM. The same molecule yielded an inhibition at Adenosine receptor A2a [4] of 36%.
For the molecule `CCNC(=O)[C@H]1O[C@@H](n2cnc3c(NC)nc(N=[N+]=[N-])nc32)[C@H](O)[C@@H]1O`, the Activity in experiment [1] stood at 50%. In addition, at Adenosine receptor A2a [4], the inhibition came to 18%.
As to `CNc1nc(-c2cn(Cc3ccccc3)nn2)nc2c1ncn2[C@@H]1O[C@H](CO)[C@@H](O)[C@H]1O`, the Activity in experiment [1] was less than 50%. Besides, the Ki at Adenosine receptor A3 [2] stood at 53.9 nM; on Adenosine receptor A1, 770 nM. In addition, the inhibition at Adenosine receptor A2a [4] was 21%.
`CNc1nc(-n2cc(CC3CCCCC3)nn2)nc2c1ncn2[C@@H]1O[C@H](CO)[C@@H](O)[C@H]1O`: the Activity in experiment [1] is less than 50%. The results for the Ki on Adenosine receptor A3 [2] and at Adenosine receptor A1 were 21.3 nM and 1430 nM, respectively. Further, the Selectivity ratio in experiment [7] amounted to 67. The same molecule displayed an inhibition on Adenosine receptor A2a [4] of 16%.
Regarding `CNc1nc(-c2cn(Cc3cccc(OC)c3)nn2)nc2c1ncn2[C@@H]1O[C@H](CO)[C@@H](O)[C@H]1O`, the Activity in experiment [1] was less than 50%. Also, the Ki came to 86.1 nM on Adenosine receptor A3 [2] and 957 nM at Adenosine receptor A1. The molecule further yielded an inhibition at Adenosine receptor A2a [4] of 43%.
